Source: ChEMBL document CHEMBL4152390, “Discovery of the First-in-Class Dual Histone Deacetylase-Proteasome Inhibitor” (J Med Chem, 2018)
Calls of active or inactive are those of the source. The rule behind the calls is not given here.

Columns and labels:
SEM cells [1] = assay: Induction of apoptosis in human SEM cells assessed as increase in caspase 3/7 activity at IC50 after 48 hrs by glo assay relative to control; type: functional
How it was run: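 Cells treated at IC50 or 2x IC50 for 48 h; caspase-3/7 activity read by luminescence after cleavage of a DEVD-containing luminogenic substrate.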

[2] = Cytotoxicity against human BCP-ALL cells derived from patient 4 after 72 hrs by CellTiter-Glo luminescent cell viability assay; type: functional, cell-based
SEM cells [3] = assay: Inhibition of HDAC6/chymotrypsin-like activity of 20S proteasome in human SEM cells assessed as decrease in aggresome accumulation at IC50 to 2 times IC50 after 18 hrs by FACS analysis; type: cell-based
How it was run: (§1)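 Cells treated 18 h, then stained with a proteostat aggresome dye plus DNA stain. Imaged by fluorescence microscopy (63X objective) or analysed by FACS, with aggresome propensity factor from relative mean fluorescence intensity.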

SEM cells [4] = assay: Inhibition of HDAC6/chymotrypsin-like activity of 20S proteasome in human SEM cells assessed as decrease in aggresome accumulation at IC50 to 2 times IC50 after 18 hrs by fluorescence microscopic method; type: cell-based; how it was run: as §1
SEM cells [5] = assay: Inhibition of HDAC6/chymotrypsin-like activity of 20S proteasome in human SEM cells assessed as increase in Grp94 protein expression at 0.1 to 10 uM after 18 hrs by Western blot assay; type: cell-based
How it was run: (§2)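 Cells treated 18 h at indicated concentrations; lysates analysed by western blot for heat shock (Grp94, HSP70, HSP40, HSP27), UPR (BIP, ATF4, ATF6, pJNK) and autophagy (LC3B, p62) proteins.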

SEM cells [6] = assay: Reduction of colony forming capacity of human SEM cells at IC50 to 2 times IC50 after 48 hrs; type: functional, cell-based
How it was run: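 SEM cells pretreated in liquid medium (methods: 24 h; legend: 48 h), then plated in semisolid methylcellulose-based medium containing compound or control; colonies counted after 14 days.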

Homo sapiens = organism: Homo sapiens; assay: Inhibition of HDAC6/chymotrypsin-like activity of 20S proteasome in human HL60 cells assessed as increase in cleaved PARP expression at 0.1 to 10 uM after 24 hrs by immunoblot assay; type: cell-based
How it was run: (§3)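 Cells exposed for 24 h at indicated concentrations; lysates immunoblotted for acetyl-α-tubulin, acetyl-histone H3, PARP, with GAPDH as loading control.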

SEM cells [7] = assay: Antiproliferative activity against human SEM cells at IC50 to 2 times IC50 after 24 to 72 hrs by trypan exclusion method; type: functional, cell-based
[8] = Cytotoxicity against human BCP-ALL cells derived from patient 1 after 72 hrs by CellTiter-Glo luminescent cell viability assay; type: functional, cell-based
[9] = target: T1, Protein deacetylase HDAC6 (Homo sapiens) (UniProt Q9UBN7); assay: Inhibition of HDAC6 in human SEM cells assessed as increase in acetyl-histone H3 expression at 0.1 to 10 uM after 24 hrs by immunoblot assay; type: cell-based; how it was run: as §3
T1 sequence (whole entry): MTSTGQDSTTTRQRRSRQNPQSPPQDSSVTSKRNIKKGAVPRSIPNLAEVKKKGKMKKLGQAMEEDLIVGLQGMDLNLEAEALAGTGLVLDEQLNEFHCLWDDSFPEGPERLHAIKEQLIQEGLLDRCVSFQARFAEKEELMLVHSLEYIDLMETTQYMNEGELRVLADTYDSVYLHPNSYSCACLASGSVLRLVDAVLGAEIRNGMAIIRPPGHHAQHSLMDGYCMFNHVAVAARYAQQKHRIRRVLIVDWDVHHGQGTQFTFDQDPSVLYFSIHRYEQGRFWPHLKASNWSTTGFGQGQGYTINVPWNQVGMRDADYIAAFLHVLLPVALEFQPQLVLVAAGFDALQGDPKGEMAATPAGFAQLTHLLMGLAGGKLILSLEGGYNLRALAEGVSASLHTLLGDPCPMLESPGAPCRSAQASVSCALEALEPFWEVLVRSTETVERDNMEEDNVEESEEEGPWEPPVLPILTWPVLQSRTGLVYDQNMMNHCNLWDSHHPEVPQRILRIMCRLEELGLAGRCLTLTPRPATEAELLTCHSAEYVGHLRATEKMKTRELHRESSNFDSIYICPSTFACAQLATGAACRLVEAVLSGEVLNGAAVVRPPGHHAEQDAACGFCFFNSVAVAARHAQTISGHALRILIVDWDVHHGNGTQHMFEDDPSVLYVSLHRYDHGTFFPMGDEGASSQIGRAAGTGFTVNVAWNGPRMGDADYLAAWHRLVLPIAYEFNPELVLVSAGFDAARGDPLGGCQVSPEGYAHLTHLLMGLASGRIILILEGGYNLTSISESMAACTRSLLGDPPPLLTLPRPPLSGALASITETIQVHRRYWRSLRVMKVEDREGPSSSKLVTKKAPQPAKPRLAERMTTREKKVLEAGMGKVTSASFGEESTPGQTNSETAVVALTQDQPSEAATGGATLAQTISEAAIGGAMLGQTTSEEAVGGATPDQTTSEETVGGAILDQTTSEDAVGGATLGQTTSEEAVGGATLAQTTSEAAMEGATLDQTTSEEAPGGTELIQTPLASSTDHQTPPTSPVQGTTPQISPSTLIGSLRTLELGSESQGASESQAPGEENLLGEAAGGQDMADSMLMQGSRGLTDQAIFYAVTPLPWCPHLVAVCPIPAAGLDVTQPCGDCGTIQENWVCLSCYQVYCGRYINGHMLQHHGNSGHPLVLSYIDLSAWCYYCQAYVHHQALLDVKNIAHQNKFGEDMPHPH

[10] = target: T2, Proteasome component C5 (Homo sapiens) (UniProt P20618); assay: Inhibition of caspase-like activity of 20S proteasome in imatinib-resistant human SUP-B15 cells at 4 nM to 25 uM using Z-nLPnLD-aminoluciferin as substrate after 2 hrs by proteasome-Glo assay; type: cell-based
T2 sequence (whole entry): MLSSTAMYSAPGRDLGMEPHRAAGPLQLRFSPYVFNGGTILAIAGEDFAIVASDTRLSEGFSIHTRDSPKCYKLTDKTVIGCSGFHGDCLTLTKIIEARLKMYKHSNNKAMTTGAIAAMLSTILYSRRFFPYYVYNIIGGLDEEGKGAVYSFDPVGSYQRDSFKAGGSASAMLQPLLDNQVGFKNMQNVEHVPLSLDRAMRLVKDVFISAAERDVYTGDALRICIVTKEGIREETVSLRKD

Histone deacetylase 1 = Histone deacetylase 1 (Homo sapiens, UniProt Q13547); assay: Inhibition of C-terminal FLAG-His-tagged full length recombinant human HDAC1 expressed in Sf21 insect cells using RHKK(Ac)AMC as substrate by fluorescence-based assay
Chain of Histone deacetylase 1 (Q13547 whole entry): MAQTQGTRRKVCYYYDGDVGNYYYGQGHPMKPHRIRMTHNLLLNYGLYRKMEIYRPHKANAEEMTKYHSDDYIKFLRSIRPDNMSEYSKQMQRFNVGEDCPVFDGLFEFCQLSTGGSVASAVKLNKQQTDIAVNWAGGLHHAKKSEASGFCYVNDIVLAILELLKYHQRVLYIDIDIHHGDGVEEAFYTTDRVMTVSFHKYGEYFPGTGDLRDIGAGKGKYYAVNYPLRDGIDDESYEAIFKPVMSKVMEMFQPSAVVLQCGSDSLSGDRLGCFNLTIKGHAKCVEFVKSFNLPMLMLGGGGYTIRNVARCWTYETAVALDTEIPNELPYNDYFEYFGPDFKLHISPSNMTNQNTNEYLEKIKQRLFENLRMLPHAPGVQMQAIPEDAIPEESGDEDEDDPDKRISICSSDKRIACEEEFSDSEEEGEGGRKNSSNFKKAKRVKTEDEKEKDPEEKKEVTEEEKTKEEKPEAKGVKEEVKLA

SEM cells [11] = assay: Inhibition of HDAC6/chymotrypsin-like activity of 20S proteasome in human SEM cells assessed as increase in phosphorylated JNK protein expression at 0.1 to 10 uM after 18 hrs by Western blot assay; type: cell-based; how it was run: as §2
SEM cells [12] = assay: Cytotoxicity against human SEM cells after 72 hrs by CellTiter-Glo luminescent cell viability assay; type: functional, cell-based
How it was run: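 Inhibitors dispensed in increasing concentrations (50 nM–25 μM) and cells exposed 72 h. Viability read by ATP-dependent luminescence (CellTiter-Glo). Raw data normalized to controls. IC50 obtained by sigmoid dose–response fit with non-linear regression.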

SUP-B15 = assay: Cytotoxicity against imatinib-resistant human SUP-B15 cells after 72 hrs by CellTiter-Glo luminescent cell viability assay; type: functional, cell-based; settings: SUP-B15, 72 h

inhibition [9]: Active | inhibition [10]: inactive | IC50 (Histone deacetylase 1): 6900 nM
Compound: C[C@H](NC(=O)[C@H](CC(=O)NCC(C)(C)C)NC(=O)c1ccc(C(=O)NO)cc1)C(=O)NCc1ccccc1
fold change (FC) (SEM cells [1]): 6 | IC50 [2]: 1510 nM | inhibition (SEM cells [3]): Active | inhibition (SEM cells [4]): Active | inhibition (SEM cells [5]): Active | Activity (SEM cells [6]): Active | inhibition (Homo sapiens): Active | Activity (SEM cells [7]): Active | IC50 [8]: 2060 nM | inhibition (SEM cells [11]): Active | IC50 (SEM cells [12]): 890 nM | IC50 (SUP-B15): 1830 nM
